The text below walks through data of the array DNA melting data of Ke et al. (doi:10.1101/2024.01.08.574731).

The nature of data set [1]: melting temperature; fluorescence melt of hairpins on a sequencing array, two-state fit, raised by 9.35 °C to match UV melts. Particulars: sodium 0.088 M. The method in brief: (§1)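 Cy3 signals were normalised both to pre-quench Cy3 and to control constructs. They came from library hairpins carrying annealed Cy3 and quencher oligos on a sequenced MiSeq flow cell, imaged in 50 mM Na-HEPES pH 8.0, 25 mM NaCl, in 2.5 °C steps up to 60 °C. Bootstrapped two-state fits gave melting temperature and folding enthalpy, and four replicates were combined by inverse variance. Fitted temperatures were then raised by 9.35 °C to match UV melts.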

Data set [2] can be described thus: folding enthalpy; higher = less favourable; fluorescence melt of hairpins on a sequencing array, two-state fit. The settings on record: sodium 0.088 M. In a few lines:
as §1

Consider GACAGAGCGAAAGCTGTC (((..(((....)))))), for which the Tm in data set [1] turned out to be 46.7 °C. Moreover, the folding enthalpy in data set [2] was -18.3 kcal/mol.

With GACAGCGAAAGCTAAGTC ((((((....)))..))), the Tm in data set [1] was determined as 38.2 °C. Further, the folding enthalpy in data set [2] is -17.5 kcal/mol.

Take GACAGCGAAAGCTATGTC ((((((....)))..))): the Tm in data set [1] amounted to 43.5 °C. In addition, the folding enthalpy in data set [2] is -19.1 kcal/mol.

Consider GACAGCGGAAACGCTACC (..((((....))))..), for which the Tm in data set [1] is 24.2 °C. Besides, the folding enthalpy in data set [2] is -11.1 kcal/mol.

GACAGGCCGAAAGGCGTC (((..(((....)))))): the Tm in data set [1] worked out at 47.7 °C. Further, in data set [2], the folding enthalpy was -14.9 kcal/mol.

With GACAGGGGAAACCCCGTC (((.(((....))).))), the Tm in data set [1] turned out to be 50.3 °C. The folding enthalpy in data set [2] is -24.6 kcal/mol.

With GACAGGGGAAACCTTGTC ((((.((....)).)))), in data set [1], the Tm was 45.2 °C. Moreover, in data set [2], the folding enthalpy was -32.4 kcal/mol.

Take GACAGTGGAAACACTGTC (((((((....))))))): the Tm in data set [1] came to 60.8 °C. The folding enthalpy in data set [2] is -39.5 kcal/mol.

Take GACAGTGGAAACGCTGTC (((((.(....).))))): the Tm in data set [1] stood at 52.1 °C. The folding enthalpy in data set [2] was -40.9 kcal/mol.

Turning to GACATACGAAAGTAGTC (((.(((....)))))), in data set [1], the Tm is 41.5 °C. Further, the folding enthalpy in data set [2] was -22.2 kcal/mol.

For the sequence GACATAGGAAACTATGCC (.(((((....))))).), the Tm in data set [1] came to 34.3 °C. Besides, in data set [2], the folding enthalpy is -18.6 kcal/mol.

For GACATCGCGAAAGCGGTC (((..(((....)))))), the Tm in data set [1] is 34.8 °C. The folding enthalpy in data set [2] is -11.6 kcal/mol.

GACATCGGAAACGACGTC (((.(((....))).))): in data set [1], the Tm came out at 43.3 °C. Further, in data set [2], the folding enthalpy is -28 kcal/mol.

In the case of GACATGCGAAAGCAGGTC (((.(((....))).))), in data set [1], the Tm came out at 65.7 °C. The folding enthalpy in data set [2] was -29.8 kcal/mol.

GACATGGGAAACTATGTC (((((.(....).))))): in data set [1], the Tm was determined as 44.4 °C. For the same sequence, in data set [2], the folding enthalpy was -27.6 kcal/mol.

As to GACATTACGAAAGTAGTC (((..(((....)))))), the Tm in data set [1] came to 27.4 °C. The folding enthalpy in data set [2] was -14.8 kcal/mol.

With GACATTGGAAACAGTGTC ((((.((....)).)))), the Tm in data set [1] is 42.6 °C. For the same sequence, the folding enthalpy in data set [2] is -33.1 kcal/mol.

Take GACCAAGGAAACTTGATC ((.((((....)))).)): the Tm in data set [1] was 28.8 °C. The folding enthalpy in data set [2] is -16.8 kcal/mol.

Take GACCACCCGAAAGGGGTC (((..(((....)))))): the Tm in data set [1] stood at 46.5 °C. The folding enthalpy in data set [2] is -13.1 kcal/mol.

For the sequence GACCACGAAAGTGCAGTC ((((((....)))..))), the Tm in data set [1] came to 36.6 °C. Moreover, the folding enthalpy in data set [2] is -17.5 kcal/mol.

With GACCACGGAAACGCGGTC ((((.((....)).)))), the Tm in data set [1] was 53.2 °C. The folding enthalpy in data set [2] was -49 kcal/mol.

As to GACCACGGAAACGTGGCC (.(((((....))))).), the Tm in data set [1] was found to be 49.9 °C. Besides, the folding enthalpy in data set [2] was -13.3 kcal/mol.

On to GACCAGAAATGGTC (((((....))))), for which the Tm in data set [1] turned out to be 51.2 °C. Also, in data set [2], the folding enthalpy was -33.2 kcal/mol.

GACCAGCGAAAGCTAGTC (((.(((....))).))): the Tm in data set [1] came out at 44.8 °C. The folding enthalpy in data set [2] is -23.1 kcal/mol.

As to GACCAGGGAAACCTGACC (..((((....))))..), the Tm in data set [1] came out at 30.1 °C. In addition, the folding enthalpy in data set [2] was -10 kcal/mol.

As for GACCCAGAAATGGGTC ((((((....)))))), the Tm in data set [1] worked out at 64 °C. In data set [2], the folding enthalpy is -35.3 kcal/mol.

As to GACCCAGGAAACTGAGTC (((.(((....))).))), in data set [1], the Tm stood at 37.9 °C. For the same sequence, in data set [2], the folding enthalpy is -30 kcal/mol.

In the case of GACCCAGGAAACTGGATC ((.((((....)))).)), in data set [1], the Tm was 38.8 °C. Besides, the folding enthalpy in data set [2] was -17.9 kcal/mol.

As for GACCCCACGAAAGTGGTC (((..(((....)))))), the Tm in data set [1] came to 28.9 °C. For the same sequence, in data set [2], the folding enthalpy was -8.51 kcal/mol.

As to GACCCCCCGAAAGGGGTC (((..(((....)))))), in data set [1], the Tm is 57.2 °C. In addition, the folding enthalpy in data set [2] is -15.2 kcal/mol.

Take GACCCCCGAAAGGGCGTC (((.(((....))).))): the Tm in data set [1] was determined as 55.4 °C. In addition, the folding enthalpy in data set [2] was -25.1 kcal/mol.

As to GACCCCGAAAGGGATGTC ((((((....)))..))), the Tm in data set [1] was found to be 41.2 °C. The folding enthalpy in data set [2] was -15.6 kcal/mol.

For GACCCCGAAAGGGCAGTC ((((((....)))..))), the Tm in data set [1] is 35.4 °C. For the same sequence, the folding enthalpy in data set [2] was -14 kcal/mol.

On to GACCCCGAAAGGGCCGTC ((((((....)))..))), for which the Tm in data set [1] worked out at 35.7 °C. In addition, the folding enthalpy in data set [2] is -14 kcal/mol.

For the sequence GACCCCGAAAGGGCTGTC ((((((....)))..))), the Tm in data set [1] amounted to 40.9 °C. Besides, the folding enthalpy in data set [2] is -14.6 kcal/mol.

Consider GACCCCGAAAGGGTGGTC ((((((....)))..))), for which, in data set [1], the Tm amounted to 49.4 °C. Moreover, the folding enthalpy in data set [2] is -16.5 kcal/mol.
